Source: ChEMBL document CHEMBL4177701, “A novel series of enoyl reductase inhibitors targeting the ESKAPE pathogens, Staphylococcus aureus and Acinetobacter baumannii” (Bioorg Med Chem, 2018)
In brackets after ≈: the same amount, converted by molar mass. Activity calls are given as the source filed them. The rule behind the calls is not given here.

How the values were obtained:
Staphylococcus aureus [1] = assay: Antibacterial activity against Staphylococcus aureus Newman by microbroth dilution method; assay type: functional
In short: (§1)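 Microbroth dilution MIC; each value is the mean of at least two runs, within two-fold experimental uncertainty.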

[2] = system: Acinetobacter baumannii ATCC 19606 = CIP 70.34 = JCM 6841; assay: Binding affinity to Acinetobacter baumannii 2208 ATCC 19606 FabI by SPR assay
[3] = Inhibition of Acinetobacter baumannii 2208 ATCC 19606 FabI using crotonyl-CoA as substrate in presence of NADPH/NADH after 10 mins by fluorescence assay; design: species or system Acinetobacter baumannii ATCC 19606 = CIP 70.34 = JCM 6841
In short: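 AbFabI, 200 nM, in 50 mM MES/100 mM NaCl with 200 μM NADH, 0.1 mg/mL BSA and 0.01% triton. Reaction started with 300 μM crotonyl-CoA. NADH fluorescence read at 340/460 nm. Compounds tested at 0.4 nM–200 μM. Initial 10-min slopes were compared with a DMSO no-compound control. At least two independent experiments, each in duplicate; two-fold uncertainty.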

Acinetobacter baumannii [4] = assay: Antibacterial activity against Acinetobacter baumannii 2208 ATCC 19606 by microbroth dilution method; assay type: functional; conditions: ATCC 19606 = CIP 70.34 = JCM 6841 2208; in short: as §1
Staphylococcus aureus [5] = assay: Antibacterial activity against Staphylococcus aureus RN4220 by microbroth dilution method; assay type: functional
In short: (§2)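 Broth microdilution MIC; reported value is mean of at least two runs, within two-fold experimental uncertainty.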

Staphylococcus aureus [6] = assay: Antibacterial activity against Staphylococcus aureus RN4220 over-expressing FabI by microbroth dilution method; assay type: functional; in short: as §2
[7] = Competitive inhibition of Acinetobacter baumannii 2208 ATCC 19606 FabI using crotonyl-CoA as substrate in presence of NADPH/NADH after 10 mins by fluorescence assay; design: species or system Acinetobacter baumannii ATCC 19606 = CIP 70.34 = JCM 6841
[8] = target: T1, Enoyl-[acyl-carrier-protein] reductase [NADPH] FabI (Staphylococcus aureus, UniProt Q6GI75); assay: Competitive inhibition of Staphylococcus aureus subsp. aureus Rosenbach ATCC 43300 FabI using crotonyl-CoA as substrate in presence of NADPH/NADH after 10 mins by fluorescence assay
T1 sequence (Q6GI75 whole entry): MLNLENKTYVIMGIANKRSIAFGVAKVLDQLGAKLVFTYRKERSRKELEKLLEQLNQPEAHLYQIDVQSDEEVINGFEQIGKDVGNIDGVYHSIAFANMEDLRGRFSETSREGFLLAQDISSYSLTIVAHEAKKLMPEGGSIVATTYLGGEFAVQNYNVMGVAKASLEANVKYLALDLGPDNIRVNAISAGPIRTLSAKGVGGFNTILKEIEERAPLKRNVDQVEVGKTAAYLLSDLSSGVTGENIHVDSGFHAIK

Escherichia coli [9] = assay: Antibacterial activity against Escherichia coli BW25113 mutant by microbroth dilution method; assay type: functional; in short: as §2
[10] = target: T2, Enoyl-[acyl-carrier-protein] reductase [NADPH] FabI (Staphylococcus aureus) (UniProt Q6GI75); assay: Binding affinity to Staphylococcus aureus subsp. aureus Rosenbach ATCC 43300 FabI by SPR assay
T2 sequence (whole entry): T1 sequence (Q6GI75 whole entry)

Staphylococcus aureus [11] = assay: Antibacterial activity against methicillin-resistant Staphylococcus aureus subsp. aureus Rosenbach ATCC 43300 by microbroth dilution method; assay type: functional; in short: as §2
Acinetobacter baumannii [12] = assay: Synergistic antibacterial activity against Acinetobacter baumannii 2208 ATCC 19606 in presence of colistin by checkerboard method; assay type: functional; conditions: ATCC 19606 = CIP 70.34 = JCM 6841 2208
Acinetobacter baumannii [13] = assay: Synergistic antibacterial activity against Acinetobacter baumannii 2208 ATCC 19606 assessed as fractional inhibitory concentration in presence of colistin by checkerboard method; assay type: functional, ATCC 19606 = CIP 70.34 = JCM 6841 2208
Acinetobacter baumannii [14] = assay: Synergistic antibacterial activity against Acinetobacter baumannii 2208 ATCC 19606 assessed as colistin MIC by checkerboard method; assay type: functional; conditions: ATCC 19606 = CIP 70.34 = JCM 6841 2208
Escherichia coli [15] = assay: Antibacterial activity against Escherichia coli BW25113 harboring TolC deletion mutant by microbroth dilution method; assay type: functional; in short: as §2
[16] = target: T1, Enoyl-[acyl-carrier-protein] reductase [NADPH] FabI; assay: Inhibition of Staphylococcus aureus subsp. aureus Rosenbach ATCC 43300 FabI using crotonyl-CoA as substrate in presence of NADPH/NADH after 10 mins by fluorescence assay
In short: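 SaFabI enzyme, 300 nM, in 50 mM MES/100 mM NaCl with 200 μM NADPH, 0.1 mg/mL BSA, 0.01% triton; started with 400 μM crotonyl-CoA. NADPH fluorescence at 340/460 nm. Compounds 0.4 nM–200 μM. Slopes over first 10 min compared with DMSO control for % inhibition. At least two independent experiments, each in duplicate. Two-fold experimental uncertainty.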

SMILES | MIC (Staphylococcus aureus [1]) | Activity [2] | IC50 [3] | MIC (Acinetobacter baumannii [4]) | MIC (Staphylococcus aureus [5]) | MIC (Staphylococcus aureus [6]) | Ki [7] | Ki [8] | MIC (Escherichia coli [9]) | Activity [10] | MIC (Staphylococcus aureus [11]) | MIC (Acinetobacter baumannii [12]) | FIC (Acinetobacter baumannii [13]) | MIC (Acinetobacter baumannii [14]) | MIC (Escherichia coli [15]) | Activity (Staphylococcus aureus [5]) | Activity (Staphylococcus aureus [6]) | IC50 [16]
COc1ccccc1C1CCN(C(=O)Cc2ccccc2F)C1 (racemic) | 160 µM | Active | 2.1 µM | > 200 mg/L | 50 mg/L (≈ 160 µM) | 100 mg/L (≈ 319 µM) | 1.1 µM | 1.7 µM | > 200 mg/L | Active | 100 mg/L (≈ 319 µM) | – | – | – | – | – | – | –
CC(=O)Nc1ccc(/C=C/C(=O)N2CCC(c3ccccn3)C2)cn1 (racemic) | > 200 mg/L | Active | 7.1 µM | > 200 mg/L | > 200 mg/L | – | 3.6 µM | 10.5 µM | > 200 mg/L | Active | > 200 mg/L | 100 mg/L | 1 | 0.39 mg/L | > 200 mg/L | – | – | –
O=C(N[C@H](CO)[C@H](O)c1ccc([N+](=O)[O-])cc1)C(Cl)Cl | – | – | – | – | – | – | – | – | – | – | – | – | – | – | – | Active | Active | –
CC(=O)Nc1ccc(/C=C/C(=O)N2CCC(c3ccccc3)C2)cn1 (racemic) | > 200 mg/L | Active | 0.47 µM | > 200 mg/L | > 200 mg/L | > 200 mg/L | 0.2 µM | 0.4 µM | – | Active | > 200 mg/L | – | – | 3.1 mg/L | 12.5 mg/L (≈ 37.3 µM) | – | – | –
CC(C)S(=O)(=O)c1ccc(CC(=O)N2CCC(c3ccc4c(c3)OCO4)C2)cc1 (racemic) | – | Active | > 100 µM | > 200 mg/L | – | > 200 mg/L | > 50 µM | > 37.1 µM | > 200 mg/L | Active | > 200 mg/L | – | – | – | – | – | – | > 100 µM
CN(C)[C@@H]1C(O)=C(C(N)=O)C(=O)[C@@]2(O)C(O)=C3C(=O)c4c(O)cccc4[C@@](C)(O)[C@H]3C[C@@H]12 | – | – | – | – | – | – | – | – | – | – | – | – | – | – | – | Active | Active | –
O=C(Cc1ccccc1F)N1CCC(c2ccc3c(c2)OCO3)C1 (racemic) | – | Active | 32 µM | > 200 mg/L | – | > 200 mg/L | 16 µM | 1 µM | > 200 mg/L | Active | > 200 mg/L | – | – | – | – | – | – | –
CC[C@H]1OC(=O)[C@H](C)[C@@H](O[C@H]2C[C@@](C)(OC)[C@@H](O)[C@H](C)O2)[C@H](C)[C@@H](O[C@@H]2O[C@H](C)C[C@H](N(C)C)[C@H]2O)[C@](C)(O)C[C@@H](C)C(=O)[C@H](C)[C@@H](O)[C@]1(C)O | – | – | – | – | – | – | – | – | – | – | – | – | – | – | – | Active | Active | –
CC(=O)Nc1ccc(/C=C/C(=O)N2CCC(c3ccc4c(c3)OCO4)C2)cn1 (racemic) | – | Active | 8.5 µM | > 200 mg/L | – | > 200 mg/L | 4.3 µM | 0.4 µM | > 200 mg/L | Active | > 200 mg/L | – | – | 1.56 mg/L | > 200 mg/L | – | – | –
COc1ccccc1C1CCN(C(=O)Cc2cccc(F)c2F)C1 (racemic) | 100 mg/L | Active | 7.4 µM | > 200 mg/L | 100 mg/L (≈ 302 µM) | > 200 mg/L | 3.7 µM | 1.1 µM | > 200 mg/L | Active | 100 mg/L (≈ 302 µM) | – | – | – | – | – | – | –
CC(=O)Nc1ccc(/C=C/C(=O)N2CCC(c3nccs3)C2)cn1 (racemic) | > 200 mg/L | Active | 20 µM | > 200 mg/L | > 200 mg/L | – | 10 µM | 1.7 µM | > 200 mg/L | Active | > 200 mg/L | 100 mg/L | 1 | 0.39 mg/L | > 200 mg/L | – | – | –
O=C(Cc1cccc(F)c1F)N1CCC(c2ccc3c(c2)OCO3)C1 (racemic) | – | Active | 13.7 µM | > 200 mg/L | > 200 mg/L | – | 6.9 µM | 2 µM | > 200 mg/L | Active | > 200 mg/L | – | – | – | – | – | – | –
O=C(Cc1ccccc1Cl)N1CCC(c2nccs2)C1 (racemic) | 163 µM | Active | 14 µM | > 200 mg/L | – | > 200 mg/L | 7 µM | 2.2 µM | > 100 mg/L | Active | 100 mg/L (≈ 326 µM) | 50 mg/L | 0.75 | 0.39 mg/L | > 100 mg/L | – | – | –
O=C(Cc1c(F)cccc1F)N1CCC(c2ccc3c(c2)OCO3)C1 (racemic) | – | Active | 54 µM | > 200 mg/L | – | > 200 mg/L | 27 µM | 0.9 µM | > 200 mg/L | Active | > 200 mg/L | – | – | – | – | – | – | –
COc1ccc(C2CCN(C(=O)Cc3ccccc3Cl)C2)cc1 (racemic) | – | Active | > 200 µM | > 200 mg/L | > 200 mg/L | – | > 100 µM | 4.6 µM | – | Active | > 200 mg/L | – | – | – | > 200 mg/L | – | – | –
CN[C@@H]1[C@H](O[C@H]2[C@H](O[C@H]3[C@H](O)[C@@H](O)[C@H](N=C(N)N)[C@@H](O)[C@@H]3N=C(N)N)O[C@@H](C)[C@]2(O)C=O)O[C@@H](CO)[C@H](O)[C@H]1O | – | – | – | – | – | – | – | – | – | – | – | – | – | – | – | Active | Active | –
COc1ccc(C2CCN(C(=O)/C=C/c3ccc(NC(C)=O)nc3)C2)cc1 (racemic) | – | Active | > 200 µM | > 200 mg/L | – | > 200 mg/L | > 100 µM | 1.3 µM | > 200 mg/L | Active | – | – | – | – | – | – | – | 3.6 µM
